Source: PubChem
MITF TRPM1 HTS = activators of MITF-driven TRPM1 promoter activity in SK-MEL-5 cells; SK-MEL-5 TRPM1-promoter luciferase, 24 h; % of positive control, neutral wells = 0; activation, % at 12.5 µM; actives 0.75% (n = 300,000); AID 588334;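 active means mean activation of at least 80% with every replicate also reaching 80%; inconclusive means mean reaches 80% but some replicate falls short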;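 further: 0% = neutral control wells and 100% = parthenolide positive control wells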
SR-BI DiI inh = blocks mouse SR-BI lipid uptake from DiI-HDL; ldlA[mSR-BI] CHO cells, DiI-HDL uptake fluorescence, 3 h; inhibition, % at 12.5 µM; actives 0.96% (n = 320,000);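 active means mean replicate inhibition of at least 70% and a set share of replicates each scoring 70 or more; inconclusive means meets just one of the two criteria; inactive means fails both criteria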;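 further: 0% = median of neutral control wells and 100% = median of positive control wells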
Target sequence (Q61009 whole entry, looked up): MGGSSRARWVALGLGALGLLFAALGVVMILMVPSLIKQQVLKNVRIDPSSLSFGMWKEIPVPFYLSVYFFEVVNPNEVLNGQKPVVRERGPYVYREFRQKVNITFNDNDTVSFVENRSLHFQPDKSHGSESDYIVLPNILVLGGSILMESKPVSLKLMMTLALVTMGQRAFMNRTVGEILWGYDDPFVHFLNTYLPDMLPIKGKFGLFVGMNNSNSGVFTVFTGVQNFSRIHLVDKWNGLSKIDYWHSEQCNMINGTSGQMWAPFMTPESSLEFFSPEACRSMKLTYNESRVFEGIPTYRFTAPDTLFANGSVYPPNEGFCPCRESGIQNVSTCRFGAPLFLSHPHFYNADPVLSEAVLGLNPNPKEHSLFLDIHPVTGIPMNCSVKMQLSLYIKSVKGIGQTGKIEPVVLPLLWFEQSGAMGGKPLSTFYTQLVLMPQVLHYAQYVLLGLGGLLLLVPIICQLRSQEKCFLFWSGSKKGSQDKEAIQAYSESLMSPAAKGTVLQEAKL
HSF1 activator = increases HSF-1 driven luciferase reporter signal. NIH3T3-HGL HSF-1 luciferase reporter, MG132, 8 h; 100% = twice DMSO control signal. activation, % at 9 µM. actives 1.7% (n = 300,000);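 active means mean replicate activation of at least 50% with a set share of replicates each reaching 50%; inconclusive means only one of those two conditions met; inactive means mean below 50% and too few replicates reaching it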;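 further: 0% = median of the neutral control wells and 100% = twice that signal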
SR-BI DiI-HDL act = activators of SR-BI mediated HDL lipid uptake | CHO ldlA[mSR-BI] cells, DiI-HDL uptake fluorescence, 3 h; 100 = double the neutral-control signal | activation, % at 12.5 µM | actives 0.096% (n = 320,000) | AID 504775;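 active means mean replicate activation of at least 60% and every replicate at or above 60%; inconclusive means mean or all-replicate condition met, but not both; inactive means mean below 60% and not all replicates reaching 60%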;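 further: 0% = median plate neutral-control signal and 100% = twice that signal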
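Material: SR-BI-overexpressing, LDLR-lacking CHO cells | Dosing: Single compound concentration, delivered by pin transfer | Probe or stimulus: Labelled HDL, 10 µg/mL | Signal: Bottom-read cell fluorescence after medium removal, ex 550/em 595 nm | Schedule: 3 h, 37 °C | Evaluation: HDL uptake via cellular fluorescence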
Wnt act = Wnt/beta-catenin pathway activation; activation, % at 9.35 µM; actives 1.2% (n = 300,000); AID 743398; Wnt/beta-catenin reporter cell assay, activator, plate reader; in the data active means activation above about 30%, passing the limit was not always enough; inconclusive means no clear call, values can overlap the other calls;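 further: 0% = neutral control wells and 100% = positive control wells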
* marks the source's active call; other numbers are inactive results; ? = inconclusive; · = not tested or not shown. A selection: hits, their analogues and other compounds. The true share with any hit is near 3.6%.

SMILES	MITF TRPM1 HTS	SR-BI DiI inh	HSF1 activator	SR-BI DiI-HDL act	Wnt act
OC[C@@H]1CN(Cc2ccc3c(c2)OCO3)C[C@H](n2cnc3c(N4CCCC4)ncnc32)O1	·	·	·	·	-2.0
Cc1sc(NC(=O)CSC2=NCCS2)nc1-c1ccccc1	-7.3	40.6	35.0	-40.6	·
CC1Sc2ccc(S(=O)(=O)N3CCC(C(=O)NCCc4ccccc4)CC3)cc2NC1=O (configuration not stated)	3.7	-14.7	15.2	14.7	-2.2
COc1ccc(OCc2cc(C(=O)N[C@H]3CCCCNC3=O)no2)c(Cl)c1	53.3	24.4	29.5	-24.4	-3.0
CCCc1nc2nc(C)c(NS(=O)(=O)c3ccc(C)c(C)c3)c(=O)n2[nH]1	·	·	·	·	-2.6
O=C(COC(=O)C1CSC2(c3ccc(F)cc3)CCC(=O)N12)NC(=O)NC1CCCC1 (configuration not stated)	2.4	-19.3	57.2*	19.3	-0.1
CC(=O)c1sc(N/N=C\c2c(O)ccc3ccccc23)nc1C	·	97.1*	33.4	-97.1	24.4
COC(=O)C[C@@H]1C[C@@H]2c3cc(NC(=O)Cc4ccncc4)ccc3O[C@@H]2[C@@H](CO)O1	·	·	·	·	-2.3
CCOC(=O)c1sc(=NC(=O)c2cccc(OC)c2)n(C)c1C	?	66.4	33.8	-66.4	33.2*
COc1ccc(/C=C/c2nc(-c3ccccc3O)n[nH]2)cc1OC	142.8*	15.5	-7.4	-15.5	24.2
Cc1cccc(C)c1NC(=O)c1nc(S(=O)(=O)Cc2ccccc2)ncc1Cl	-87.5	-1.5	596.2*	1.5	-12.6
O=C(N[C@H](C(=O)N1CCC[C@H]1C(=O)NCCc1ccccc1Cl)c1ccccc1)c1cccs1	·	·	·	·	-1.6
COc1cccc(NC(=O)n2ncc3c(C)cccc32)c1	8.8	-7.6	2.2	7.6	44.6*
CCN1CCN(c2ccc(NC(=O)c3ccc(Br)o3)cc2)CC1	79.3	-10.5	55.7*	10.5	12.2
Cc1ccc(NC(=O)COc2ccccc2C(N)=O)cc1S(=O)(=O)N1CCCCCC1	-20.8	14.2	·	-14.2	-5.6
CC(C)(C)S(=O)(=O)c1cnc(-c2ccccn2)nc1N	1.9	0.8	1.2	-0.8	3.6
COc1ccc(-c2cc(-c3cccs3)nc3sc(C#N)c(N)c23)cc1	13.1	?	14.8	-74.5	-0.4
CCOc1ccccc1NC(=O)Nc1cccc(C(C)=O)c1	0.3	78.5*	16.0	-78.5	4.1
C[C@@H](CO)NC(=O)c1ccc2c3n(nc2c1)-c1ccccc1CO3	5.6	7.9	-40.1	-7.9	8.8
Cc1cc(N/N=C/c2c(O)ccc3ccccc23)nc(-c2ccccc2O)n1	-1.4	90.9*	0.1	-90.9	-2.7
COC(=O)C1=C(C)N(Cc2ccccc2C(F)(F)F)C(=NCC2CC2)NC1c1cccc(F)c1 (configuration not stated)	·	·	·	·	-7.7
CC(C)(C)NC(=O)C(c1ccnc2ccccc12)n1c(=O)c(-c2ccco2)nc2ccccc21 (configuration not stated)	·	·	·	·	-3.0
Cc1cc(C)cc(NC(=O)c2ccc(CSc3nnc(C)s3)cc2)c1	25.0	-4.3	69.5*	4.3	-0.5
COC(=O)Cc1ccc(NC(=O)c2ccc(C)c(C)c2)cc1	?	40.4	70.7*	-40.4	23.1
Cc1ccc(Nc2c(-c3ccc(C)o3)nc3ncccn23)cc1	29.4	·	-15.5	·	13.0
SMILES	MITF TRPM1 HTS	SR-BI DiI inh	HSF1 activator	SR-BI DiI-HDL act	Wnt act
O=C(CSc1ccccn1)Nc1ccc(NC(=O)CSc2ccccn2)cc1	-7.9	16.8	19.1	-16.8	·
CCOC(=O)Nc1cc(C(=O)OCC)c(C)nc1C	-10.7	-10.2	22.0	10.2	1.6
COc1ccc(-c2coc3cc(O)ccc3c2=O)cc1OC	38.7	-15.2	10.4	15.2	·
COc1cc2[nH]c(=S)n(Cc3ccco3)c(=O)c2cc1OC	-2.5	22.6	139.9*	-22.6	·
CCCCC(=O)OCC(=O)c1[nH]c(C)c(C(=O)OCC)c1C	0.4	-19.3	76.1*	19.3	1.0
O=C(Nc1ccc2c(c1)CCC2)c1ccc(Br)o1	31.7	7.7	39.0	-7.7	41.9*
CC(C)CNS(=O)(=O)c1cc(C(=O)OCC(=O)N(C)C2CCS(=O)(=O)C2)c(Cl)cc1Cl (configuration not stated)	-1.2	·	14.8	·	53.2*
Cc1cc(C)n2nc(-c3ccc(Br)cc3)cc2n1	·	11.2	51.6*	-11.2	45.1*
O=C(Nc1ccccc1)c1ccc(Br)o1	42.4	-7.5	11.0	7.5	12.9
